Converted amounts (≈) assume the structure as drawn. The source made the active and inactive calls. No cut-off for these calls is given here.
What was measured:
Bacillus subtilis = assay: Antimicrobial activity against Bacillus subtilis DSM10 after 16 to 48 hrs by serial dilution method; format: functional
Method in brief: (§1)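 Inoculum was adjusted to 6.7 × 10^5 cells/mL. Top concentration was 67 μg/mL (20 μL of 1 mg/mL stock) or 100 μg/mL (20 μL of 1.5 mg/mL stock). Ethanol (20 μL) served as negative control.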

Mucor plumbeus = assay: Antimicrobial activity against Mucor plumbeus MUCL 49355 after 16 to 48 hrs by serial dilution method; format: functional
Method in brief: (§2)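 Yeasts and filamentous fungi were tested by serial dilution in 96-well plates in YMG medium. Inoculum was adjusted to 6.7 × 10^5 cells/mL. Highest tested level was 67 μg/mL (from 20 μL of 1 mg/mL stock) or 100 μg/mL (from 20 μL of 1.5 mg/mL stock). Ethanol (20 μL) was the negative control.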

Yamadazyma tenuis = assay: Antimicrobial activity against Candida tenuis MUCL 29892 after 16 to 48 hrs by serial dilution method; format: functional; method in brief: as §2
[1] = test system: Schizosaccharomyces pombe; assay: Antimicrobial activity against Schizosaccharomyces pombe DSM 70572 after 16 to 48 hrs by serial dilution method; format: functional, organism-based; method in brief: as §2
Wickerhamomyces anomalus = assay: Antimicrobial activity against Pichia anomala DSM 6766 after 16 to 48 hrs by serial dilution method; format: functional; method in brief: as §2
Candida albicans = assay: Antimicrobial activity against Candida albicans DSM 1665 after 16 to 48 hrs by serial dilution method; format: functional; method in brief: as §2
Rhodotorula glutinis = assay: Antimicrobial activity against Rhodotorula glutinis DSM 10134 after 16 to 48 hrs by serial dilution method; format: functional; method in brief: as §2
Mucor hiemalis = assay: Antimicrobial activity against Mucor hiemalis DSM 2656 after 16 to 48 hrs by serial dilution method; format: functional; method in brief: as §2
Micrococcus luteus = assay: Antimicrobial activity against Micrococcus luteus DSM 1790 after 16 to 48 hrs by serial dilution method; format: functional; method in brief: as §1
Staphylococcus aureus = assay: Antimicrobial activity against Staphylococcus aureus DSM 346 after 16 to 48 hrs by serial dilution method; format: functional; method in brief: as §1
[2] = test system: Mycolicibacterium smegmatis; assay: Antimicrobial activity against Mycobacterium smegmatis DSM 44200 after 16 to 48 hrs by serial dilution method; format: functional; method in brief: as §1
L929 = assay: Cytotoxicity against mouse L929 cells after 5 days by MTT assay; format: functional, cell-based; details: L929, 120 h
Method in brief: (§3)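 Mouse fibroblast L929 and HeLa-derived KB3.1 cells were seeded at 6 × 10^3 cells/well in 96-well plates. Cells were exposed to compounds for 5 days, and IC50 was determined.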

KB 3-1 = assay: Cytotoxicity against human KB3-1 cells after 5 days by MTT assay; format: functional, cell-based; details: KB 3-1, 120 h; method in brief: as §3
Escherichia coli = assay: microbe, parasite or virus in culture; details: DSM 498

Molecule | MIC (Bacillus subtilis) [µg/mL] | Activity (Mucor plumbeus) | MIC (Yamadazyma tenuis) [µg/mL] | Activity (Bacillus subtilis) | Activity [1] | MIC (Wickerhamomyces anomalus; Hansenula anomala) [µg/mL] | Activity (Candida albicans) | MIC (Rhodotorula glutinis) [µg/mL] | Activity (Mucor hiemalis) | Activity (Micrococcus luteus) | Activity (Staphylococcus aureus) | Activity [2] | MIC (Mucor plumbeus) [µg/mL] | MIC (Mucor hiemalis) [µg/mL] | MIC (Staphylococcus aureus) [µg/mL] | also measured
CC1(C)S[C@@H]2[C@H](NC(=O)Cc3ccccc3)C(=O)N2[C@H]1C(=O)O [PENICILLIN G] | 6.3 (≈ 18.8 µM) |  |  |  |  |  |  |  |  |  |  |  |  |  |  | 
C[C@@H]1CO[C@@H]2c3c(O)cc4scnc4c3C[C@H]3[C@H](C(=O)O)CC[C@H]4[C@@H]1CC[C@@]243 |  | inactive | 100 (≈ 250 µM) | inactive | inactive | 66.7 (≈ 167 µM) | inactive | 33.3 (≈ 83.4 µM) | inactive | inactive | inactive | inactive |  |  |  | 
NYSTATIN |  |  | 12.5 |  |  |  |  | 16.7 |  |  |  |  | 12.5 | 16.7 |  | MIC [1]: 16.7 µg/mL; MIC (Wickerhamomyces anomalus): 16.7 µg/mL; MIC (Candida albicans): 16.7 µg/mL
C[C@@H]1CO[C@@H]2C3=C(C(=O)C=CC3=O)[C@H]3OC(=O)[C@@H]4CC[C@H]5[C@@H]1CC[C@@]25[C@@H]34 (racemic) | 100 (≈ 282 µM) |  | 100 (≈ 282 µM) |  | inactive | 66.7 (≈ 188 µM) | inactive | 33.3 (≈ 94 µM) |  | inactive |  | inactive | 100 (≈ 282 µM) | 16.7 (≈ 47.1 µM) | 66.7 (≈ 188 µM) | IC50 (L929): 2.2 µg/mL (≈ 6.21 µM); IC50 (KB 3-1): 2.8 µg/mL (≈ 7.9 µM)
NC[C@H]1O[C@H](O[C@H]2[C@H](O)[C@@H](O[C@H]3O[C@H](CO)[C@@H](O)[C@H](N)[C@H]3O)[C@H](N)C[C@@H]2N)[C@H](O)[C@@H](O)[C@@H]1O [KANAMYCIN] |  |  |  |  |  |  |  |  |  |  |  |  |  |  |  | MIC [2]: 0.4 µg/mL (≈ 0.826 µM)
O=C(O)c1cn(C2CC2)c2cc(N3CCNCC3)c(F)cc2c1=O [CIPROFLOXACIN] |  |  |  |  |  |  |  |  |  |  |  |  |  |  |  | MIC (Escherichia coli): 3.1 µg/mL (≈ 9.36 µM)
CN(C)[C@@H]1C(O)=C(C(N)=O)C(=O)[C@@]2(O)C(O)=C3C(=O)c4c(O)cccc4[C@@](C)(O)[C@H]3[C@H](O)[C@@H]12 [OXYTETRACYCLINE] |  |  |  |  |  |  |  |  |  |  |  |  |  |  | 6.7 (≈ 14.6 µM) | MIC (Micrococcus luteus): 0.4 µg/mL (≈ 0.869 µM)
CC(=O)N[C@@H](CSC1=CC(=O)C2=C(CC3[C@H](C(=O)O)CCC4[C@@H]5CC[C@]34[C@@H]2OC[C@H]5C)C1=O)C(=O)O (stereo partly specified) |  | inactive | 100 (≈ 193 µM) | inactive | inactive | 66.7 (≈ 129 µM) | inactive | 33.3 (≈ 64.3 µM) | inactive | inactive | inactive | inactive |  |  |  | 
C[C@@H]1CO[C@@H]2C3=C(CC4[C@H](C(=O)O)CCC5[C@@H]1CC[C@]452)C(=O)C(SC[C@H](O)C(=O)O)=CC3=O (stereo partly specified) |  | inactive |  | inactive | inactive |  | inactive |  | inactive | inactive | inactive | inactive |  |  |  | Activity (Yamadazyma tenuis): inactive; Activity (Wickerhamomyces anomalus): inactive; Activity (Rhodotorula glutinis): inactive
C[C@@H]1CO[C@@H]2C3=C(CC4[C@H](C(=O)O)CCC5[C@@H]1CC[C@]452)C(=O)C=CC3=O (stereo partly specified) | 50 (≈ 140 µM) |  | 25 (≈ 70.1 µM) |  | inactive | 66.7 (≈ 187 µM) |  | 16.7 (≈ 46.9 µM) |  |  |  | inactive | 100 (≈ 281 µM) | 8.3 (≈ 23.3 µM) | 33.3 (≈ 93.4 µM) | MIC (Candida albicans): 33.3 µg/mL (≈ 93.4 µM); MIC (Micrococcus luteus): 66.7 µg/mL (≈ 187 µM); IC50 (L929): 7.5 µg/mL (≈ 21 µM); IC50 (KB 3-1): 8.5 µg/mL (≈ 23.8 µM)
